Broadly, the IC50 is the concentration at which inhibition is half-maximal.

The source made the active and inactive calls. The calls are words filed in the database; no cut-off is given here. Bounds are passed on as bounds.

The results in this text go back to ChEMBL document CHEMBL4706701, “Synthesis and biological activity of selenopsammaplin A and its analogues as antitumor agents with DOT1L inhibitory activity” (Bioorg Med Chem, 2021).

Data set [1] concerns the target Histone-lysine N-methyltransferase, H3 lysine-79 specific (Homo sapiens) (UniProt Q8TEK3). Kind of data set: Inhibition of DOT1L in human MDA-MB-231 cells assessed as down regulation of H3K79me2 expression at 200 nM by Western blot analysis. Type of data set: cell-based. In a few lines:
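MDA-MB-231 lysates were made in 2× SDS sample buffer with vanadate and fluoride. 5-20 μg protein was run on 8–15% SDS-PAGE and blotted to PVDF. Membranes were blocked in 5% BSA, probed for H3K79me2 with total histone H3, and detected by ECL. Mean ± SD (n = 3), representative of three separate experiments.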
On the technique in general: In western blotting, separated proteins are transferred to a membrane and probed.

Data set [2] deals with MDA-MB-231. Kind of data set: Down regulation of CDH2 expression in human MDA-MB-231 cells at 50 to 200 nM measured after 48 hrs by Western blot analysis. It counts as functional, cell-based. To be noted: dose 50-200 nM. In a few lines:
(§1)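 MDA-MB-231 cells exposed to compound for 48 h; lysates in 2× SDS sample buffer with orthovanadate and NaF, protein by BCA. 5–20 μg resolved on 8–15% SDS-PAGE, PVDF, BSA block, probed for E-cadherin, N-cadherin, ZEB1, vimentin; ECL detection, β-actin internal control, band densitometry. Mean ± SD (n = 3), three experiments.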

Data set [3] relates to MDA-MB-231. As to the kind of experiment: Antimetastatic activity against human MDA-MB-231 cells xenografted in BALB/c nu mouse assessed as up regulation of E-cadherin expression in tumor tissue at 5 to 15 mg/kg, ip administered thrice per week for 38 days measured 1 week post last dose by H and E staining based immunohistochemical analysis. Type of data set: functional, organism-based. To be noted: dose 5-15 mg/kg, time 45.0 day. The essentials:
(§2)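 Tumors and lungs from orthotopic MDA-MB-231/Luc nude mice (ip dosing three times weekly, 38 days) fixed in 4% PFA, paraffin-embedded, sectioned, antigen-retrieved. Lungs H&E-stained for metastatic cells; tumor sections immunostained for Ki67, H3K79me2, E-cadherin, vimentin with HRP detection, hematoxylin counterstain, imaged at 200×.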

Data set [4] deals with MDA-MB-231. As to the kind of experiment: Down regulation of VIM expression in human MDA-MB-231 cells at 50 to 200 nM measured after 48 hrs by Western blot analysis. It counts as functional, cell-based. To be noted: dose 50-200 nM. In a few lines:
as §1

In data set [5] the test system is MDA-MB-231. Kind of data set: Antitumor activity against human MDA-MB-231 cells xenografted in BALB/c nu mouse assessed as tumor growth inhibition at 15 mg/kg, ip administered thrice per week for 38 days by caliper method relative to control. The conditions noted are these: MDA-MB-231, ip, 912 h, time 38 day, read-out: TGI. It counts as functional. In a few lines:
(§3)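 Female BALB/c-nu mice (5–6 wk) given 1 × 10⁷ luciferase-expressing MDA-MB-231 cells in 50:50 DMEM/Matrigel into the fourth fat pad; randomized after 10 days (six per group). Dosed ip in EtOH/Cremophor/saline (5:5:90) three times weekly for 38 days. Tumor L, W, H measured by caliper, volume = LWH/2; body weight weekly; tumors excised and weighed at termination.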

Data set [6] has as its system MDA-MB-231. As to the kind of experiment: Antimetastatic activity against human MDA-MB-231 cells xenografted in BALB/c nu mouse assessed as reduction in metastatic cells in lung tissue at 5 to 15 mg/kg, ip administered thrice per week for 38 days measured 1 week post last dose by H and E staining based immunohistochemical analysis. It counts as functional, organism-based. The conditions noted are these: dose 5-15 mg/kg, time 45.0 day. The essentials:
as §2
On the technique in general: In xenograft studies the graft and the host belong to different species.

A short description of data set [7]: Selectivity ratio of IC50 for human MCF-10A cells to IC50 for human HCT-116 cells. It counts as toxicity. To be noted: MCF-10A cells versus HCT-116 cells, read-out: Ratio IC50.
For data set [8], the system named is MDA-MB-231. As to the kind of experiment: Antitumor activity against human MDA-MB-231 cells xenografted in BALB/c nu mouse assessed as tumor growth inhibition at 5 mg/kg, ip administered thrice per week for 38 days by caliper method relative to control. It counts as functional. To be noted: MDA-MB-231, ip, 912 h, time 38 day, read-out: TGI. In a few lines:
as §3

Data set [9] is described as follows: Selectivity ratio of IC50 for human MCF-10A cells to IC50 for human A549 cells. Type of data set: toxicity. The conditions noted are these: MCF-10A cells versus A549 cells, read-out: Ratio IC50.
In another data set the test system is SNU-638. As to the kind of experiment: Cytotoxicity against human SNU-638 cells assessed as reduction in cell viability by SRB assay. It counts as functional, cell-based. In a few lines: (§4)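 Cells seeded in 96-well plates and exposed to compounds for the stated times. Zero-day controls were incubated 30 min. Cells were fixed and stained with 0.4% SRB in 1% acetic acid, and bound dye was dissolved in 10 mM Tris (pH 10.0). A515 was read, and IC50 was calculated by non-linear regression.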
In general terms: Sulforhodamine B stains cellular protein and so reports cell mass.

Data set [10] deals with MDA-MB-231. As to the kind of experiment: Antimetastatic activity against human MDA-MB-231 cells xenografted in BALB/c nu mouse assessed as reduction in luciferase signal in lung tissue at 5 to 15 mg/kg, ip administered thrice per week for 38 days measured 1 week post last dose by luciferase based imaging analysis. Type of data set: functional, organism-based. To be noted: dose 5-15 mg/kg, time 45.0 day. In a few lines: (§5)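 Orthotopic luciferase-expressing MDA-MB-231 model in female BALB/c-nu mice, ip dosing in EtOH/Cremophor/saline (5:5:90) three times weekly for 38 days. One week later anesthetized mice imaged by IVIS 15 min after D-luciferin (150 mg/kg in PBS); lungs and other organs then excised and imaged ex vivo.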

In data set [11] the test system is MDA-MB-231. As to the kind of experiment: Up regulation of CDH1 expression in human MDA-MB-231 cells at 50 to 200 nM measured after 48 hrs by Western blot analysis. To be noted: dose 50-200 nM. It counts as functional, cell-based. The essentials: as §1
Data set [12] deals with MDA-MB-231. Kind of data set: Down regulation of VIM mRNA expression in human MDA-MB-231 cells at 50 to 200 nM measured after 24 hrs by RT-PCR analysis. Type of data set: functional, cell-based. To be noted: dose 50-200 nM.
The subject of data set [13] is MDA-MB-231. Kind of data set: Antimetastatic activity against human MDA-MB-231 cells xenografted in BALB/c nu mouse assessed as reduction in luciferase signal in tumor site at 5 to 15 mg/kg, ip administered thrice per week for 38 days measured 1 week post last dose by luciferase based imaging analysis. Type of data set: functional, organism-based. The conditions noted are these: dose 5-15 mg/kg, time 45.0 day. In a few lines:
as §5

Data set [14] deals with MDA-MB-231. Kind of data set: Cytotoxicity against human MDA-MB-231 cells assessed as reduction in cell viability by SRB assay. It counts as functional, cell-based. In a few lines: as §4
Data set [15] relates to MDA-MB-231. Kind of data set: Antimetastatic activity against human MDA-MB-231 cells xenografted in ip dosed BALB/c nu mouse assessed as down regulation of vimentin expression in tumor tissue administered thrice per week for 38 days measured 1 week post last dose by Western blot analysis. It counts as functional, organism-based. To be noted: dose 5-15 mg/kg, time 45.0 day. The essentials: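 Frozen tumor portions from the orthotopic MDA-MB-231 nude mouse study homogenized in complete lysis buffer; protein by Bradford assay. Western blotting for H3K79me2, E-cadherin and vimentin, β-actin internal control, band intensities semi-quantified; three separate experiments.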

Data set [16] in a line: Toxicity in human MDA-MB-231 cells xenografted BALB/c nu mouse at 5 to 15 mg/kg, ip administered thrice per week for 38 days. To be noted: in vivo, 912 h, dose 5-15 mg/kg, time 38 day. It counts as organism-based. In a few lines:
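Female BALB/c-nu mice, 5–6 weeks old, received 1 × 10⁷ luciferase-expressing MDA-MB-231 cells in 50:50 DMEM/Matrigel into the fourth fat pad. At day 10, mice were randomized into groups of six. Dosing was i.p. three times weekly for 38 days, in vehicle EtOH/Cremophor/saline 5:5:90. Body weight was recorded weekly, and toxicity was judged by lethality and weight loss.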

Another data set has as its system HCT-116. Kind of data set: Cytotoxicity against human HCT-116 cells assessed as reduction in cell viability by SRB assay. Type of data set: functional, cell-based. The essentials:
as §4

Data set [17] can be described thus: Selectivity ratio of IC50 for human MCF-10A cells to IC50 for human SNU-638 cells. The essentials:
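Cytotoxicity by SRB assay: cells seeded in 96-well plates and treated with compounds; fixed, stained with 0.4% SRB in 1% acetic acid, dye dissolved in 10 mM Tris (pH 10.0), absorbance read at 515 nm. IC50 by non-linear regression, means of at least three experiments; ratio of MCF10A IC50 to cancer-line IC50.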

Chain of Histone-lysine N-methyltransferase, H3 lysine-79 specific (Homo sapiens) (Q8TEK3 whole entry, looked up): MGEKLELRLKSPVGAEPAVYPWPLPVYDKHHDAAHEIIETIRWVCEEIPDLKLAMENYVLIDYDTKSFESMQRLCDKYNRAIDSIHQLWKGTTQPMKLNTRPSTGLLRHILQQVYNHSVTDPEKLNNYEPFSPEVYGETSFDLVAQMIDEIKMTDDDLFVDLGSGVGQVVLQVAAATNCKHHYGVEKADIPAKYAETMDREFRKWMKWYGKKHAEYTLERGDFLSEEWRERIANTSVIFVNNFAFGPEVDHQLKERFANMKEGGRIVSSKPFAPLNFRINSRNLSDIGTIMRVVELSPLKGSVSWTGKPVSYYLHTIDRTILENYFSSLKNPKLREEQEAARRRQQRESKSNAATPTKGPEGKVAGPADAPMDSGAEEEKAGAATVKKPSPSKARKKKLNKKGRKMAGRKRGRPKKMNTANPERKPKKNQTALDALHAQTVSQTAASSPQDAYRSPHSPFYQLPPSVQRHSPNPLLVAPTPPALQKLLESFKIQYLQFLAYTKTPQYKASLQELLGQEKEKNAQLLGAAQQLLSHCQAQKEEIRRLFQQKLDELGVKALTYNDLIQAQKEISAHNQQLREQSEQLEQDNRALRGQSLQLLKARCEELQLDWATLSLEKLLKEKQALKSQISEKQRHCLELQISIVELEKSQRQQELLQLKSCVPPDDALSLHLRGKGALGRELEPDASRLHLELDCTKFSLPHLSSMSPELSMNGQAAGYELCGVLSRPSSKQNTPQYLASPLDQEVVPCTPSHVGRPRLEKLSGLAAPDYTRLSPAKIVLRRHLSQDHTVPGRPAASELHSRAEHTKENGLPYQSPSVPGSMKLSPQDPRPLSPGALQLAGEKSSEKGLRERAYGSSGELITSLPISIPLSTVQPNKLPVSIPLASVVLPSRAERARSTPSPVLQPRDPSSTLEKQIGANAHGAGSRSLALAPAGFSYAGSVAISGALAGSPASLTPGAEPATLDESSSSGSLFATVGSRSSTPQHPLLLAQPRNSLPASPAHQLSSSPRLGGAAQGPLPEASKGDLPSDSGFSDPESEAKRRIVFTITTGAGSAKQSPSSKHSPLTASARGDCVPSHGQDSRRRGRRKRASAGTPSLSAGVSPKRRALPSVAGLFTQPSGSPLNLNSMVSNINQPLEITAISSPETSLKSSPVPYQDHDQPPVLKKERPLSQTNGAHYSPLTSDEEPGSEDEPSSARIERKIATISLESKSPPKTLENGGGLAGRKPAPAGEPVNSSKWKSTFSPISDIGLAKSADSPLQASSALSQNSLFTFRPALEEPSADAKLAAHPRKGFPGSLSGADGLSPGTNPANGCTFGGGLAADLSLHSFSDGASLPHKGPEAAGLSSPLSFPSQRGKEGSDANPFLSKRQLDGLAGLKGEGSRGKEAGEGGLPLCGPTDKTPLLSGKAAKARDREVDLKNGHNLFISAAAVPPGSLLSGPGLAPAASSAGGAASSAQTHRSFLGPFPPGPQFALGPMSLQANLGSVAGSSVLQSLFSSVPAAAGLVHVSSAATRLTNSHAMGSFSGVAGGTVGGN

Consider `O=C(NCC[Se][Se]CCNC(=O)/C(Cc1ccccc1)=N/O)/C(Cc1ccccc1)=N/O`, for which, in [1], the “H3K79me2 downregulation (active/not active)” value is “Active”. Also, the outcome in the data set on MDA-MB-231 [2], in the data set on MDA-MB-231 [3], in the data set with MDA-MB-231 [4], in the data set on MDA-MB-231 [6], in the data set with MDA-MB-231 [10] and with MDA-MB-231 [11] was Active. The outcome with MDA-MB-231 [12] and with MDA-MB-231 [13] was Active. For the same compound, the inhibition in vivo at 15 mg/kg in the data set with MDA-MB-231 [5] was 55.1%. For the same compound, the selectivity ratio in [7] and in data set [9] was above 100 throughout. Besides, in the data set on MDA-MB-231 [8], the inhibition in vivo at 5 mg/kg is 45.5%. Besides, the IC50 in the data set on SNU-638 was found to be 50 nM; with MDA-MB-231 [14], 60 nM; in the data set on HCT-116 it was 90 nM. In addition, the Activity result with MDA-MB-231 [15] was “Dose-dependent effect”; in [16], “Non-Toxic”. Further, in [17], the “Ratio IC50” value is listed as above 100.
